# Results taken from ChEMBL document CHEMBL2321678, “Incorporation of non-natural amino acids improves cell permeability and potency of specific inhibitors of proteasome trypsin-like sites” (J Med Chem, 2013).
# Activity calls are given as the source filed them. The calls are words filed in the database; no cut-off is given here.
# How the values were obtained:
# Oryctolagus cuniculus = organism: Oryctolagus cuniculus; test: Selectivity ratio of IC50 for chymotrypsin-like activity of rabbit 26s proteasome beta 5 subunit to IC50 for trypsin-like activity of rabbit 26s proteasome beta 2 subunit
# Outline: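 Purified rabbit-muscle 26S proteasome (final 3 µg/mL) preincubated 30 min with a range of inhibitor concentrations. […] Amc release read continuously for 30 min (ex 380/em 460 nm). Slopes expressed as % of mock; IC50 by four-parameter least-squares fit.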
# [1] = Inhibition of trypsin-like activity of rabbit 26s proteasome beta 2 subunit assessed as hydrolysis of Ac-RLR-amc fluorogenic substrate preincubated for 30 mins followed by substrate addition measured for 30 mins by fluorescence plate reader analysis; parameters: species or system Oryctolagus cuniculus
# Outline: (§1)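 Purified rabbit-muscle 26S proteasome (final 3 µg/mL) preincubated 30 min with a range of inhibitor concentrations. Slopes expressed as % of mock; IC50 by four-parameter least-squares fit.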
# [2] = Inhibition of chymotrypsin-like activity of rabbit 26s proteasome beta 5 subunit assessed as hydrolysis of Suc-LLVY-amc fluorogenic substrate preincubated for 30 mins followed by substrate addition measured for 30 mins by fluorescence plate reader analysis; parameters: species or system Oryctolagus cuniculus; outline: as §1
# [3] = Inhibition of caspase-like activity of rabbit 26s proteasome beta 1 subunit assessed as hydrolysis of Acn-LPnLD-amc fluorogenic substrate preincubated for 30 mins followed by substrate addition measured for 30 mins by fluorescence plate reader analysis; parameters: species or system Oryctolagus cuniculus; outline: as §1
# [4] = target: T1, Proteasome Macropain subunit MB1 (Homo sapiens, UniProt P28074); test: Inhibition of chymotrypsin-like activity of proteasome beta 5 subunit in HEK-293T cell lysates using BODIPY-BODIPY-TMR-epoxomicin as probe after 1 hr by SDS-PAGE analysis
# T1 sequence (P28074 whole entry): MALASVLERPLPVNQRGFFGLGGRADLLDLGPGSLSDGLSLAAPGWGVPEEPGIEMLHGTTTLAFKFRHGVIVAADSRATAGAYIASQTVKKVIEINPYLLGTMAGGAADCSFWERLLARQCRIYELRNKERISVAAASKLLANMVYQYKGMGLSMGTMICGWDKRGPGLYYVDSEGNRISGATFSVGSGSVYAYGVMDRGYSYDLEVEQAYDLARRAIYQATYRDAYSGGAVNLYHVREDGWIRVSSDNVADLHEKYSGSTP
# Outline: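 Then 1 h at 37 °C with BODIPY-TMR-Ahx3L3-vs or BODIPY-TMR-epoxomicin (0.5 µM). Three independent experiments; IC50 fitted.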
# NCI-H929 = test: Inhibition of cathepsin in human NCI-H929 cells assessed as hydrolysis of Z-FR-amc fluorogenic substrate after 6 hrs; type: cell-based
# Outline: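 NCI-H929 cells treated 6 h, washed and permeabilized on ice with 0.05% digitonin in Tris pH 7.5 sucrose buffer. Cytosol removed by centrifugation, then the pellet lysed in Bis-Tris pH 5.5/CHAPS buffer. Protein-normalized extract added to 40 µM Z-FR-amc in phosphate pH 6.0, EDTA, DTT. Fluorescence read continuously for 30 min; rate from slopes.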
# [5] = target: Proteasome Macropain subunit (Homo sapiens) (UniProt P49721); test: Selectivity ratio of IC50 for trypsin-like activity of proteasome in human RPMI-8226 cells to IC50 for trypsin-like activity of proteasome in human NCI-H929 cells; type: cell-based
# Chain of Proteasome Macropain subunit (Homo sapiens) (P49721 whole entry): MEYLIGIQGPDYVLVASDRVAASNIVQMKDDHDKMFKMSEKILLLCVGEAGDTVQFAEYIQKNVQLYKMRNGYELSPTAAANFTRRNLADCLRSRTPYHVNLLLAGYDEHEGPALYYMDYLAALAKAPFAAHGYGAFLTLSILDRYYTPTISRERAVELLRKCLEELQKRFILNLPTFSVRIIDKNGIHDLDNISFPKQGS
# [6] = target: T1, Proteasome Macropain subunit MB1; test: Inhibition of chymotrypsin-like activity of proteasome in human NCI-H929 cells after 6 hrs by proteasomeGlo assay; type: cell-based
# Outline: (§2)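 Cells then pelleted, resuspended in PBS and mixed with site-specific luminogenic substrates in lysis/assay buffer. Mixing 3 min, then 17 min in the dark before luminescence, triplicate per substrate/point. Activity as % of mock; IC50 from a four-parameter nonlinear fit.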
# [7] = target: T1, Proteasome Macropain subunit MB1; test: Inhibition of chymotrypsin-like activity of proteasome in human RPMI-8226 cells after 6 hrs by proteasomeGlo assay; type: cell-based; outline: as §2
# [8] = target: Proteasome Macropain subunit (Homo sapiens) (UniProt P49721); test: Inhibition of trypsin-like activity of proteasome beta 2 subunit in HEK-293T cell lysates after 1 hr by SDS-PAGE analysis
# Outline: (§3)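 Then 1 h at 37 °C with BODIPY-TMR-Ahx3L3-vs or BODIPY-TMR-epoxomicin (0.5 µM). Samples run on 12.5% SDS-PAGE; β2/β5 band fluorescence taken relative to mock. Three independent experiments; IC50 fitted.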
# [9] = target: T2, Proteasome Macropain subunit MB1 (Homo sapiens) (UniProt P28074); test: Inhibition of chymotrypsin-like activity of proteasome beta 5 subunit in HEK-293T cell lysates after 1 hr by SDS-PAGE analysis; outline: as §3
# T2 sequence (whole entry): T1 sequence (P28074 whole entry)
# Homo sapiens = organism: Homo sapiens; test: Selectivity ratio of IC50 for chymotrypsin-like activity of human proteasome beta 5 subunit to IC50 for trypsin-like activity of human proteasome beta 2 subunit
SMILES,IC50 [1] [µM],IC50 [2] [µM],IC50 [3] [µM],further results
CC(C)C[C@H](NC(=O)[C@H](Cc1ccccc1)N=[N+]=[N-])C(=O)N[C@@H](CC(C)C)C(=O)N[C@@H](Cc1ccc(N)cc1)C(=O)[C@@]1(C)CO1,1.8,0.01,> 30,Ratio IC50 (Oryctolagus cuniculus): 0.0056
CC(C)C[C@H](NC(=O)[C@H](Cc1ccccc1)N=[N+]=[N-])C(=O)N[C@@H](CC(C)C)C(=O)N[C@H](/C=C/S(C)(=O)=O)Cc1ccncc1,0.42,< 0.1,> 30,IC50 [4]: 1.5 µM
CC(C)C[C@H](NC(=O)[C@H](Cc1ccccc1)N=[N+]=[N-])C(=O)N[C@@H](CC(C)C)C(=O)N[C@H](/C=C/S(C)(=O)=O)CCCCN,0.74,22,> 30,–
CC(C)C[C@H](NC(=O)[C@H](Cc1ccncc1)NC(=O)[C@H](Cc1ccccc1)N=[N+]=[N-])C(=O)N[C@H](/C=C/S(C)(=O)=O)Cc1ccc(CN)cc1,0.012,–,30,inhibition (NCI-H929): Active
CC(C)C[C@H](NC(=O)[C@H](Cc1ccccc1)N=[N+]=[N-])C(=O)N[C@@H](CC(C)C)C(=O)N[C@@H](Cc1ccc(CN)cc1)C(=O)[C@@]1(C)CO1,0.25,2.7,11,–
CC(=O)N[C@@H](CC(C)C)C(=O)N[C@@H](CC(C)C)C(=O)N[C@@H](CCCNC(=N)N)C(=O)[C@@]1(C)CO1,1,> 30,> 30,–
Cc1c(O)cccc1C(=O)N[C@H](C(=O)N[C@@H](CO)C(=O)N[C@@H](CCCNC(=N)N)C(=O)[C@@]1(C)CO1)C(C)C,0.3,80,80,Ratio IC50 [5]: 25; Ratio IC50 (Oryctolagus cuniculus): 267; IC50 [6]: > 30 µM; IC50 [7]: > 30 µM
CC1=CC(C)=[N+]2C1=C(CCCCc1cn([C@@H](Cc3ccccc3)C(=O)N[C@@H](Cc3ccc(CN)cc3)C(=O)N[C@@H](CC(C)C)C(=O)N[C@H](/C=C/S(C)(=O)=O)Cc3ccc(CN)cc3)nn1)c1c(C)cc(C)n1[B-]2(F)F,–,–,–,inhibition [8]: inactive
CC1=CC(C)=[N+]2C1=C(CCCCc1cn([C@@H](Cc3ccccc3)C(=O)N[C@@H](CC(C)C)C(=O)N[C@@H](CC(C)C)C(=O)N[C@H](/C=C/S(C)(=O)=O)Cc3ccc(CN)cc3)nn1)c1c(C)cc(C)n1[B-]2(F)F,–,–,–,inhibition [8]: Active; inhibition [9]: Active
CC(C)C[C@H](NC(=O)[C@H](Cc1ccc(CN)cc1)NC(=O)[C@H](Cc1ccccc1)N=[N+]=[N-])C(=O)N[C@H](/C=C/S(C)(=O)=O)Cc1ccc(N)cc1,0.0063,0.19,> 30,Ratio IC50 (Oryctolagus cuniculus): 59; IC50 [4]: 0.63 µM; Ratio IC50 (Homo sapiens): 6.3
CC(C)C[C@H](NC(=O)[C@H](Cc1ccccc1)NC(=O)[C@H](Cc1ccccc1)N=[N+]=[N-])C(=O)N[C@H](/C=C/S(C)(=O)=O)Cc1ccccc1,> 30,1,> 30,IC50 [4]: 0.11 µM; Ratio IC50 (Homo sapiens): 0.04
